The text below walks through data of ChEMBL document CHEMBL1132974 (J Med Chem, 2000).

The target of assay [1] is T1, Alpha-1D adrenergic receptor (Rattus norvegicus, UniProt P23944).
T1 sequence (P23944 whole entry): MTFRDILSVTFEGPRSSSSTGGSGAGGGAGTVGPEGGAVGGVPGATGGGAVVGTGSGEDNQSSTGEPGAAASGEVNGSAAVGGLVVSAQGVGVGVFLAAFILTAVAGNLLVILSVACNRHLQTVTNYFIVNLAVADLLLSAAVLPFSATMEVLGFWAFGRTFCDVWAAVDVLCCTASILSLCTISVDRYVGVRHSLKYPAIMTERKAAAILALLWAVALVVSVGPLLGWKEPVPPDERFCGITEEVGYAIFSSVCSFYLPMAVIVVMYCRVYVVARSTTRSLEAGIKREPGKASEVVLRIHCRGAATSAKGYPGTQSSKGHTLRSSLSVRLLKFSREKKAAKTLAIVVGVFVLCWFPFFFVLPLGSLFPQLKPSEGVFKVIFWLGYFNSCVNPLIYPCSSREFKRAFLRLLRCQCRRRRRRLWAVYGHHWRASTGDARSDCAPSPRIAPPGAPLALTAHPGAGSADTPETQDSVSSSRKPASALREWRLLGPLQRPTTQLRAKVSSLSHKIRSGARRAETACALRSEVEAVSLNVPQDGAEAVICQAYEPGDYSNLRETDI
As to the kind of experiment: Compound was evaluated for its antagonist affinity towards Alpha-1D adrenergic receptor of rat. Format: functional. As to conditions: read-out: pA2 (converted). In a few lines: (§1)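 Functional antagonism in rat tissues: α1D (thoracic aorta), 5-HT2A (tail artery), 5-HT4 (oesophageal tunica muscularis mucosae). Results are given as apparent pA2 from single-concentration rightward shifts, or pD'2 when only curve depression occurred.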

Assay [2] addresses Beta-1 adrenergic receptor (Cavia porcellus, UniProt B0FL73). As to the kind of experiment: Compound was evaluated for its antagonist affinity towards Beta-1 adrenergic receptor of guinea pig. It is filed as functional. As to conditions: read-out: pA2 (converted). In a few lines:
(§2)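 Functional antagonism assays in guinea-pig tissues, each run with 1 µM mepyramine present: M3 (whole ileum), β1 (right atrium), 5-HT1B (iliac artery), 5-HT3 (quiescent ileal longitudinal muscle with myenteric plexus). Results are given as apparent pA2, or pD'2 when only curve depression occurred.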

Assay [3] addresses T2, Histamine H1 receptor (Rattus norvegicus, UniProt P31390). Kind of assay: Effective concentration for agonism activity in relaxed rat aortic rings with intact endothelium, submaximally precontracted with 15.8 nM U-46,619. It is filed as functional, tissue-based, Aorta.
In the next assay the target is Histamine H3 receptor (Cavia porcellus, UniProt Q9JI35). Kind of assay: Compound was evaluated for its antagonist affinity towards Histamine H3 receptor of guinea pig. It is filed as functional. The settings on record: read-out: pA2 (converted). In a few lines: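 Electrically stimulated guinea-pig ileal longitudinal muscle with myenteric plexus, isometric (7.5 mN). Cumulative (R)-α-methylhistamine curves were run with and without test compound (20 min), with 1 µM mepyramine present. Values were apparent pA2, or pD'2 where curves were depressed.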

Assay [4] has as its target T3, Histamine H1 receptor (Cavia porcellus, UniProt P31389). As to the kind of experiment: Compound was evaluated for mepyramine antagonism effects in guinea pig aorta (contraction) at a mepyramine concentration of 100 nM. As to conditions: read-out: pA2 (converted). Format: functional, tissue-based. In a few lines: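 Guinea-pig aortic rings with endothelium damaged, isometric (10 mN), 37 °C Krebs-Henseleit. Agonist curves were run with mepyramine (100 nM, about 60 min) after threshold PGF2α precontraction. Apparent pA2 = −log c + log(r−1).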

Assay [5] has as its target T3, Histamine H1 receptor. As to the kind of experiment: Antagonism of guinea pig ileum contraction at 100 nM mepyramine. It is filed as functional, tissue-based. The settings on record: in the assay text read “at 1-30 nM mepyramine” for “at 100 nM mepyramine”; read-out: pA2 (converted). An outline of the steps: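 Guinea-pig whole ileal segments (2.0–2.5 cm), isotonic, preload 0.5 g, Tyrode's at 37 °C, 95% O2/5% CO2, with 0.1 µM atropine throughout. […] Apparent pA2 = −log c + log(r−1); full pA2 from Schild plot, slope fixed at 1.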

The next assay addresses Histamine H2 receptor (Cavia porcellus, UniProt P47747). As to the kind of experiment: Compound was evaluated for its antagonist affinity towards Histamine H2 receptor of guinea pig. The settings on record: read-out: pA2 (converted). It is filed as functional.
Assay [6] addresses T3, Histamine H1 receptor. Kind of assay: Effective concentration for agonism activity in Endothelium-Denuded guinea pig aortic segment. It is filed as functional, tissue-based, Aorta. In a few lines: (§3)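 Guinea-pig thoracic aortic rings (2–4 mm), endothelium rubbed off, isometric (10 mN), modified Krebs-Henseleit (1.80 mM Ca2+), 37 °C. Cimetidine, corticosterone and cocaine (30 µM each), prazosin and yohimbine (0.3 µM each) and propranolol (0.1 µM) were present. […] The pEC50 shift was corrected using untreated control preparations.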

The target in assay [7] is T3, Histamine H1 receptor. Kind of assay: Effective concentration for agonist activity in guinea pig ileum whole segment. Format: functional, tissue-based.
Assay [8] concerns the target Muscarinic acetylcholine receptor M3 (Cavia porcellus, UniProt Q8VH26). As to the kind of experiment: Compound was evaluated for its antagonist affinity towards Muscarinic acetylcholine receptor M3 of guinea pig. Format: functional. As to conditions: read-out: pA2 (converted). In a few lines:
as §2

Assay [9] has as its target T2, Histamine H1 receptor. Kind of assay: Compound was evaluated for mepyramine antagonism effects in rat aorta (relaxation) at a mepyramine concentration of 100 nM. It is filed as functional, tissue-based. As to conditions: read-out: pA2 (converted).
Assay [10] addresses 5-hydroxytryptamine receptor 2A (Rattus norvegicus, UniProt P14842). Kind of assay: Compound was evaluated for its antagonist affinity towards 5-hydroxytryptamine 2A receptor of rat. Format: functional. The settings on record: read-out: pA2 (converted). An outline of the steps: as §1
The target of assay [11] is 5-hydroxytryptamine receptor 4 (Rattus norvegicus, UniProt Q62758). As to the kind of experiment: Compound was evaluated for its antagonist affinity towards 5-hydroxytryptamine 4 receptor of rat. Format: functional. The settings on record: read-out: pA2 (converted). In a few lines:
as §1

The target of assay [12] is 5-hydroxytryptamine receptor 1B (Cavia porcellus). Kind of assay: Compound was evaluated for its antagonist affinity towards 5-hydroxytryptamine 1B receptor of guinea pig. The settings on record: read-out: pA2 (converted).
Assay [13] concerns the target T2, Histamine H1 receptor. As to the kind of experiment: Relative potency was recorded in relaxed rat aortic rings with intact endothelium, submaximally precontracted with 15.8 nM U-46,619 value. Format: functional, tissue-based, Aorta. As to conditions: read-out: pA2 (converted).
The target of assay [14] is Histamine H1 receptor (Cavia porcellus) (UniProt P31389). As to the kind of experiment: Intrinsic activity was reported in endothelium-denuded guinea pig(pre contracted with PGF-2 alpha) at a concentration of 10 uM. It is filed as functional. An outline of the steps:
(§4)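 Endothelium-denuded guinea-pig aortic rings, set up as in the contraction assay, challenged twice with PGF2α (10 µM). Rings were precontracted with a threshold PGF2α level (usually 0.4–1.5 µM, 10–20% of the 10 µM response).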

Assay [15] deals with T3, Histamine H1 receptor. As to the kind of experiment: Relative potency was recorded in endothelium-denuded guinea pig; value ranges from 5.75 to 6.25. It is filed as functional. As to conditions: read-out: pA2 (converted). An outline of the steps: as §3
The target in assay [16] is T3, Histamine H1 receptor. Kind of assay: Relative potency was recorded in endothelium-denuded guinea pig(pre contracted with PGF-2 alpha); value ranges from 5.76 to 6.40. The settings on record: read-out: pA2 (converted). Format: functional. In a few lines:
as §4

Assay [17] concerns the target Histamine H1 receptor (Cavia porcellus) (UniProt P31389). As to conditions: 10 uM.

Values joined by “and” are separate entries in the source; they are usually repeats but may differ in a detail not shown here. Equal values may be shown once.

T2 sequence (P31390 whole entry): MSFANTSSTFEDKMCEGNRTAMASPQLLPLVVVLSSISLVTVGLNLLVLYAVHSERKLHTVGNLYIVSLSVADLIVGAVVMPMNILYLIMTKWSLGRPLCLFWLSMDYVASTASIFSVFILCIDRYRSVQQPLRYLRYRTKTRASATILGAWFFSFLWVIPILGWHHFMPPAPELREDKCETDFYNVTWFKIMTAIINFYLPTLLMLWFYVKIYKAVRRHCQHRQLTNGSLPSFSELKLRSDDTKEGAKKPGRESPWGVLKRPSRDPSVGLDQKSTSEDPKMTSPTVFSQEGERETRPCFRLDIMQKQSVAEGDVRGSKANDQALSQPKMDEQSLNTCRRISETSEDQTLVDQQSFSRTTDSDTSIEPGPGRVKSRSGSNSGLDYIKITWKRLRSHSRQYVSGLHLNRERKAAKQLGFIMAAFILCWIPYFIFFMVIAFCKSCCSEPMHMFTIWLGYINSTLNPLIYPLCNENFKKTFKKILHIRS
T3 sequence (P31389 whole entry): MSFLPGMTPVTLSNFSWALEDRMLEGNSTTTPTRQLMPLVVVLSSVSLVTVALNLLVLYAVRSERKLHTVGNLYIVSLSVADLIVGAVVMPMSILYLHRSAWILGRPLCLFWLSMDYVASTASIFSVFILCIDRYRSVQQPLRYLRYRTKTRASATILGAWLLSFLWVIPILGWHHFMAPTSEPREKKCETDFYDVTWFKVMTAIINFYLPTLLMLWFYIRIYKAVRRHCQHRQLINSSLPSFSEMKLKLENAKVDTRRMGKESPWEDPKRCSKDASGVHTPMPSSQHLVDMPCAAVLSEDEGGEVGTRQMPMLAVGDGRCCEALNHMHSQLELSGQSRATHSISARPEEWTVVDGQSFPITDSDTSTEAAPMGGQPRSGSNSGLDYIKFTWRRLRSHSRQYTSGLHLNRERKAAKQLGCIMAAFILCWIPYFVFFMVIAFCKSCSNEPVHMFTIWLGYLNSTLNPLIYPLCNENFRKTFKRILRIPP
Histamine H1 receptor (Cavia porcellus), sequence (P31389 whole entry): as above
5-hydroxytryptamine receptor 4, sequence (Q62758 whole entry): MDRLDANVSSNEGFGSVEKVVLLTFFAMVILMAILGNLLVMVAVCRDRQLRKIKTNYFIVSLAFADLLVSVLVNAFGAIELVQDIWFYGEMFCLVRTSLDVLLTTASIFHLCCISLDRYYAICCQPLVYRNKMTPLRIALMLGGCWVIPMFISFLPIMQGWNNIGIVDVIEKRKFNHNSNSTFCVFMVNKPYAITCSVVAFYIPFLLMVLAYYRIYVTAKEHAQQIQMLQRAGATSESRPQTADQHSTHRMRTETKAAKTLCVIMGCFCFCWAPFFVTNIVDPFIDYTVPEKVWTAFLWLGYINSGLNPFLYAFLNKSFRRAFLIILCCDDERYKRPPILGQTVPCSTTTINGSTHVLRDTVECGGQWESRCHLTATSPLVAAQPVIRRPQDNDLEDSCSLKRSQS
Histamine H3 receptor, sequence (Q9JI35 whole entry): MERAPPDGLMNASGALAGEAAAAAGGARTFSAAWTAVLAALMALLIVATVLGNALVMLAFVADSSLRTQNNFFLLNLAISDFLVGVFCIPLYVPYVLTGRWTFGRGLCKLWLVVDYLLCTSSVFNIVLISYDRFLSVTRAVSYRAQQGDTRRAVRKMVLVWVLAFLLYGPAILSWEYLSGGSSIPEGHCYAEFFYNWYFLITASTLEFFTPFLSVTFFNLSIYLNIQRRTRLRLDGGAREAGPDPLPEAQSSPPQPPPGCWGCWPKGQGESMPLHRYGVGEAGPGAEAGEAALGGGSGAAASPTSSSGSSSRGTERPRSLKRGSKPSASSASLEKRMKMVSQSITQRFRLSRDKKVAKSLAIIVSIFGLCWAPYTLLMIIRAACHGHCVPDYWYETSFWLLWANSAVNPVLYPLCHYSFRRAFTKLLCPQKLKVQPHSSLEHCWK
Beta-1 adrenergic receptor, sequence (B0FL73 whole entry): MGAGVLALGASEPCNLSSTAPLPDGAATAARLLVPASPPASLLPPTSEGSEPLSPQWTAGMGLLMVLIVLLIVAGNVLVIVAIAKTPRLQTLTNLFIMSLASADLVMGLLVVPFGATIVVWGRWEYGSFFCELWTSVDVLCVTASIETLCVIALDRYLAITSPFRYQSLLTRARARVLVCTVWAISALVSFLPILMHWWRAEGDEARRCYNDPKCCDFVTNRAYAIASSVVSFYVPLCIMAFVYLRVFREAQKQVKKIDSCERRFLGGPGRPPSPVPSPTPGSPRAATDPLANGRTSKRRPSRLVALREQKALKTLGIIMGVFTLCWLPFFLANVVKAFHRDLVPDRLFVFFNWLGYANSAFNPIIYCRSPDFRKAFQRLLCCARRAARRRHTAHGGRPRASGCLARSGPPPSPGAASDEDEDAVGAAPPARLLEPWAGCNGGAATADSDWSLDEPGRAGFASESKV
5-hydroxytryptamine receptor 2A, sequence (P14842 whole entry): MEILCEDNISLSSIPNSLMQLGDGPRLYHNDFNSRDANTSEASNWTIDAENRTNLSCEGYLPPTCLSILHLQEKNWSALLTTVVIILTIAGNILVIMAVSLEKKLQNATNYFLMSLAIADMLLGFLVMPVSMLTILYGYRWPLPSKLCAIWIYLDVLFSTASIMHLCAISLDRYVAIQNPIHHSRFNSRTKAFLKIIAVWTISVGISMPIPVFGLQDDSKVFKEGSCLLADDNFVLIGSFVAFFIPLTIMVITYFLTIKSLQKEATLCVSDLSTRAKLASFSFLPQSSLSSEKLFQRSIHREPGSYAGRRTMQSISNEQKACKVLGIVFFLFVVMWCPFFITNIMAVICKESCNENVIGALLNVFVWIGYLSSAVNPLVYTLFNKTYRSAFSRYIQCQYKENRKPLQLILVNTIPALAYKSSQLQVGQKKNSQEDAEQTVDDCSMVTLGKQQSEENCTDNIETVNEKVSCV
Muscarinic acetylcholine receptor M3, sequence (Q8VH26 whole entry): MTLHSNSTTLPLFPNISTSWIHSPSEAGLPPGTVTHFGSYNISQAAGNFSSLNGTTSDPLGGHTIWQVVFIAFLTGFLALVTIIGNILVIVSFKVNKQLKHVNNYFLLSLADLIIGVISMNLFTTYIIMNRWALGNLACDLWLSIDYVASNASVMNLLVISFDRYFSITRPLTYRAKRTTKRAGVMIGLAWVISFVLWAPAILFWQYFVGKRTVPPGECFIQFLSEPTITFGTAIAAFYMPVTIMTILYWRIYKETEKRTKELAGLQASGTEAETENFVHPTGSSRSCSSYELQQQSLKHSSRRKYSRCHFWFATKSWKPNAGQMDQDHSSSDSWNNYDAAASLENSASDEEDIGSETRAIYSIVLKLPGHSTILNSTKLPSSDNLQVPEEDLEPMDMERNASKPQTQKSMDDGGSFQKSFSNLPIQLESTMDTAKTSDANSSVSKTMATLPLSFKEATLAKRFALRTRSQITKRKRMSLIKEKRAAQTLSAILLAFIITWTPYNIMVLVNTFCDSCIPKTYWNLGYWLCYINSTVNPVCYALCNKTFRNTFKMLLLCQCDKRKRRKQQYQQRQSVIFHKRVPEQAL
Histamine H2 receptor, sequence (P47747 whole entry): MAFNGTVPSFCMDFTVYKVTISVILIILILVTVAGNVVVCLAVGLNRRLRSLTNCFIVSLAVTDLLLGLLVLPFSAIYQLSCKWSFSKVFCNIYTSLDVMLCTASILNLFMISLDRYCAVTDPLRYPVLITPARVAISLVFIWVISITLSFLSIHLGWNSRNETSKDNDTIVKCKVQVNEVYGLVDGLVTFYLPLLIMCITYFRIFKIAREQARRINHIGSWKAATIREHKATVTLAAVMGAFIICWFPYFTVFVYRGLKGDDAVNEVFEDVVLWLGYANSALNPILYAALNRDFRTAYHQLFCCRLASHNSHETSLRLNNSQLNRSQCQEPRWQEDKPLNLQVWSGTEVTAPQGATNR

On to `NCCc1cnc(CCC(c2ccccc2)c2ccccc2)[nH]1`, for which the Kb in assay [1] was 3.55 µM; in [2], 45.7 µM; on Histamine H3 receptor, greater than 1.58 µM; at Histamine H1 receptor [4], 0.00158 µM and 0.000977 µM; on Histamine H1 receptor [5], 0.000776 µM; at Histamine H2 receptor, 34.7 µM. For the same molecule, the Kb in [8] was 2.82 µM; at Histamine H1 receptor [9], 0.00912 µM; in assay [10], 6.46 µM; in assay [11], greater than 3.16 µM; in assay [12] it was 14.1 µM. The half-maximal effective concentration (EC50) at Histamine H1 receptor [3] is 0.851 µM; at Histamine H1 receptor [6], 1.95 µM and 0.309 µM; at Histamine H1 receptor [7], 0.182 µM.

`NCCc1c[nH]c(CCCCC(c2ccccc2)c2ccccc2)n1`: the Kb on Histamine H1 receptor [13] is 1.07 µM; at Histamine H1 receptor [15] it was 1 µM; at Histamine H1 receptor [16], 0.832 µM. The Emax in [14] and in assay [17] was 0 throughout.

As a reminder, the EC50 is the concentration that produces a half-maximal response.
